Measured values reported in ChEMBL document CHEMBL1811814, “Synthesis and evaluation of indole, pyrazole, chromone and pyrimidine based conjugates for tumor growth inhibitory activities--development of highly efficacious cytotoxic agents” (Eur J Med Chem, 2010).

What was measured:
Assay type in all cases: functional
HCT-15 = experiment: Growth inhibition of human HCT15 cells
SK-MEL-28 = experiment: Growth inhibition of human SK-MEL-28 cells assessed tumor cell growth at 10^-5 M; parameters: scale not given: the % may be the effect or the level left
Summary of the method: (§1)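 NCI 60-human-tumor-cell-line panel screen. Each compound was tested at a single concentration of 10^-5 M, and percent growth of tumor cells was recorded for each cell line. Growth inhibition was expressed from these percent-growth values.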

UACC-62 = experiment: Growth inhibition of human UACC62 cells
SF-295 = experiment: Growth inhibition of human SF295 cells assessed tumor cell growth at 10^-5 M; parameters: scale not given: the % may be the effect or the level left; summary of the method: as §1
K562 = experiment: Growth inhibition of human K562 cells
DU-145 = experiment: Growth inhibition of human DU145 cells assessed tumor cell growth at 10^-5 M; parameters: scale not given: the % may be the effect or the level left; summary of the method: as §1
BT-549 = experiment: Growth inhibition of human BT549 cells assessed tumor cell growth at 10^-5 M; parameters: scale not given: the % may be the effect or the level left; summary of the method: as §1
CCRF-CEM = experiment: Growth inhibition of human CCRF-CEM cells assessed tumor cell growth at 10^-5 M; parameters: scale not given: the % may be the effect or the level left; summary of the method: as §1
HL-60(TB) [1] = experiment: Growth inhibition of human HL-60(TB) cells
HT-29 = experiment: Growth inhibition of human HT-29 cells assessed tumor cell growth at 10^-5 M; parameters: scale not given: the % may be the effect or the level left; summary of the method: as §1
MDA-MB-435 = experiment: Growth inhibition of human MDA-MB-435 cells assessed tumor cell growth at 10^-5 M; parameters: scale not given: the % may be the effect or the level left; summary of the method: as §1
Malme-3M [2] = experiment: Growth inhibition of human MALME-3M cells
RXF 393 [3] = experiment: Growth inhibition of human RXF393 cells
T47D = experiment: Growth inhibition of human T47D cells
MOLT-4 [4] = experiment: Growth inhibition of human MOLT4 cells
UO-31 = experiment: Growth inhibition of human UO31 cells
HOP-62 = experiment: Growth inhibition of human HOP62 cells assessed tumor cell growth at 10^-5 M; parameters: scale not given: the % may be the effect or the level left; summary of the method: as §1
U-251 = experiment: Growth inhibition of human U251 cells assessed tumor cell growth at 10^-5 M; parameters: scale not given: the % may be the effect or the level left
Summary of the method: (§2)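 Single-dose screen at 10^-5 M across the 60 human tumor cell line panel, run to NCI standards. The value is the percent growth of each cell line in the presence of compound. Compounds active at this dose moved on to five-concentration testing (10^-4 to 10^-8 M).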

SK-OV-3 = experiment: Growth inhibition of human SKOV3 cells assessed tumor cell growth at 10^-5 M; parameters: scale not given: the % may be the effect or the level left; summary of the method: as §1
SW-620 = experiment: Growth inhibition of human SW620 cells
[5] = Growth inhibition of human […] cells assessed tumor cell growth at 10^-5 M; parameters: scale not given: the % may be the effect or the level left; summary of the method: as §1
SF-268 [6] = experiment: Growth inhibition of human SF268 cells
OVCAR-5 = experiment: Growth inhibition of human OVCAR5 cells assessed tumor cell growth at 10^-5 M; parameters: scale not given: the % may be the effect or the level left; summary of the method: as §1
COLO 205 = experiment: Growth inhibition of human COLO205 cells
[7] = Growth inhibition of human RPMI8266 cells
PC-3 = experiment: Growth inhibition of human PC3 cells assessed tumor cell growth at 10^-5 M; parameters: scale not given: the % may be the effect or the level left; summary of the method: as §1
A549 = experiment: Growth inhibition of human A549 cells
786-0 = experiment: Growth inhibition of human 786-0 cells
UACC-257 [8] = experiment: Growth inhibition of human UACC257 cells assessed tumor cell growth at 10^-5 M; parameters: scale not given: the % may be the effect or the level left; summary of the method: as §2
A498 = experiment: Growth inhibition of human A498 cells
UACC-257 [9] = experiment: Growth inhibition of human UACC257 cells
[10] = Growth inhibition of human Hs 578T cells
SF-539 [11] = experiment: Growth inhibition of human SF539 cells
IGROV-1 [12] = experiment: Growth inhibition of human IGROV1 cells
Summary of the method: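 Follow-up panel testing at five concentrations (10^-4, 10^-5, 10^-6, 10^-7 and 10^-8 M) across the 60 human tumor cell lines. GI50 was obtained for each line from the concentration-response data, with the panel average GI50 also reported.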

CAKI-1 [13] = experiment: Growth inhibition of human Caki1 cells assessed tumor cell growth at 10^-5 M; parameters: scale not given: the % may be the effect or the level left; summary of the method: as §1
RXF 393 [14] = experiment: Growth inhibition of human RXF393 cells assessed tumor cell growth at 10^-5 M; parameters: scale not given: the % may be the effect or the level left; summary of the method: as §1
OVCAR-3 = experiment: Growth inhibition of human OVCAR3 cells
SF-268 [15] = experiment: Growth inhibition of human SF268 cells assessed tumor cell growth at 10^-5 M; parameters: scale not given: the % may be the effect or the level left; summary of the method: as §1
NCI-H460 = experiment: Growth inhibition of human NCI-H460 cells
MOLT-4 [16] = experiment: Growth inhibition of human MOLT4 cells assessed tumor cell growth at 10^-5 M; parameters: scale not given: the % may be the effect or the level left; summary of the method: as §1
Malme-3M [17] = experiment: Growth inhibition of human MALME-3M cells assessed tumor cell growth at 10^-5 M; parameters: scale not given: the % may be the effect or the level left; summary of the method: as §1
SR = experiment: Growth inhibition of human SR cells assessed tumor cell growth at 10^-5 M; parameters: scale not given: the % may be the effect or the level left; summary of the method: as §2
IGROV-1 [18] = experiment: Growth inhibition of human IGROV1 cells assessed tumor cell growth at 10^-5 M; parameters: scale not given: the % may be the effect or the level left; summary of the method: as §1
SF-539 [19] = experiment: Growth inhibition of human SF539 cells assessed tumor cell growth at 10^-5 M; parameters: scale not given: the % may be the effect or the level left; summary of the method: as §1
CAKI-1 [20] = experiment: Growth inhibition of human Caki1 cells
SNB-75 = experiment: Growth inhibition of human SNB75 cells assessed tumor cell growth at 10^-5 M; parameters: scale not given: the % may be the effect or the level left; summary of the method: as §2
HCC 2998 = experiment: Growth inhibition of human HCC2998 cells assessed tumor cell growth at 10^-5 M; parameters: scale not given: the % may be the effect or the level left; summary of the method: as §1
MDA-MB-231 = experiment: Growth inhibition of human MDA-MB-231 cells
HL-60(TB) [21] = experiment: Growth inhibition of human HL-60(TB) cells assessed tumor cell growth at 10^-5 M; parameters: scale not given: the % may be the effect or the level left
Summary of the method: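 HL-60(TB), part of the 60-line panel, tested at a single concentration of 10^-5 M. The read-out is percent tumor cell growth relative to untreated growth.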

[22] = read-out: LC50 (the source's name)

O=C1/C(=C\c2coc3ccccc3c2=O)c2ccccc2N1c1c(Cl)cccc1Cl
GI50 (HCT-15): 600 nM
CC50 (HCT-15; [22]): > 100 µM
Activity (SK-MEL-28): 47.32%
GI50 (UACC-62): 2100 nM
CC50 (UACC-62; [22]): > 100 µM
Activity (SF-295): -12.01%
GI50 (K562): 2000 nM
CC50 (K562; [22]): > 100 µM
Activity (DU-145): 24.59%
Activity (BT-549): 41.11%
Activity (CCRF-CEM): 21.08%
GI50 (HL-60(TB) [1]): 2000 nM
CC50 (HL-60(TB) [1]; [22]): > 100 µM
Activity (HT-29): 47.62%
Activity (MDA-MB-435): 14.46%
GI50 (Malme-3M [2]): 2400 nM
CC50 (Malme-3M [2]; [22]): > 100 µM
GI50 (RXF 393 [3]): 1800 nM
CC50 (RXF 393 [3]; [22]): 69.1 µM
GI50 (T47D): 3000 nM
CC50 (T47D; [22]): > 100 µM
GI50 (MOLT-4 [4]): 2900 nM
GI50 (UO-31): 1800 nM
CC50 (UO-31; [22]): > 100 µM
Activity (HOP-62): 68.24%
Activity (U-251): 36.04%
Activity (SK-OV-3): 74.8%
GI50 (SW-620): 5.2 µM
CC50 (SW-620; [22]): > 100 µM
Activity [5]: 10.21%
GI50 (SF-268 [6]): 3.3 µM
CC50 (SF-268 [6]; [22]): > 100 µM
Activity (OVCAR-5): 101.76%
GI50 (COLO 205): 3.8 µM
GI50 [7]: 1200 nM
CC50 [7, 22]: 69.1 µM
Activity (PC-3): 31.81%
GI50 (A549): 4.2 µM
CC50 (A549; [22]): > 100 µM
GI50 (786-0): 3000 nM
CC50 (786-0; [22]): > 100 µM
Activity (UACC-257 [8]): 61.22%
GI50 (A498): 4.3 µM
CC50 (A498; [22]): > 100 µM
GI50 (UACC-257 [9]): 4.5 µM
CC50 (UACC-257 [9]; [22]): > 100 µM
GI50 [10]: 9.1 µM
CC50 [10, 22]: > 100 µM
GI50 (SF-539 [11]): 3000 nM
CC50 (SF-539 [11]; [22]): > 100 µM
GI50 (IGROV-1 [12]): 1600 nM
CC50 (IGROV-1 [12]; [22]): 97.9 µM
Activity (CAKI-1 [13]): -7.88%
Activity (RXF 393 [14]): 44.09%
GI50 (OVCAR-3): 2600 nM
CC50 (OVCAR-3; [22]): > 100 µM
Activity (SF-268 [15]): 31.99%
GI50 (NCI-H460): 2000 nM
CC50 (NCI-H460; [22]): > 100 µM
Activity (MOLT-4 [16]): 19.03%
Activity (Malme-3M [17]): 83.75%
Activity (SR): 19.47%
Activity (IGROV-1 [18]): 48.69%
Activity (SF-539 [19]): 49.4%
GI50 (CAKI-1 [20]): 2400 nM
CC50 (CAKI-1 [20]; [22]): > 100 µM
Activity (SNB-75): 62.74%
Activity (HCC 2998): 53%
GI50 (MDA-MB-231): 3.8 µM
CC50 (MDA-MB-231; [22]): > 100 µM
Activity (HL-60(TB) [21]): 33.76%
